We go through eight compounds from ChEMBL document CHEMBL1125492, “The calanolides, a novel HIV-inhibitory class of coumarin derivatives from the tropical rainforest tree, Calophyllum lanigerum” (J Med Chem, 1992).

What is called IC50 is the concentration at which inhibition is half-maximal. By EC50 is commonly meant the midpoint of the concentration-response curve.

Data set [1] has as its system CEM-SS. The experiment in a line: Concentration inhibiting HIV-1 induced cytopathic effects in human T-lymphoblastic cells(CEM-SS) and essentially halted HIV-1 replication. The format is functional, cell-based. In a few lines: (§1)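 CEM-SS cells kept in phenol-red-free RPMI 1640 with 5% fetal bovine serum, 2 mM L-glutamine and 50 μg/mL gentamicin, seeded at 2.0×10^5 cells/mL. Infected with HIV-1 RF (HTLV-III_RF) or left uninfected. Compound dissolved in DMSO, diluted in medium (final DMSO ≤1%), tested over <0.1 to >10 μM. Incubated 6 days at 37 °C, 5% CO2. Viability read by XTT-tetrazolium; quadruplicate infected wells, duplicate uninfected wells.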

A short description of data set [2]: Apparent in vitro therapeutic induces(TI) of the compound. The format is ADME.
In data set [3] the test system is CEM-SS. The experiment in a line: Maximum protection of human T-lymphoblastic cells(CEM-SS) from cytopathic effects of HIV-1 by the compound. Type of data set: functional. In a few lines: as §1
(Cytopathic effects are the visible damage that an infection or toxin causes in cultured cells.)

The subject of data set [4] is CEM-SS. The experiment in a line: Potency to inhibit HIV-1 induced cytopathic effects in human T-lymphoblastic cells(CEM-SS) and essentially halted HIV-1 replication. The format is functional, cell-based. In a few lines:
as §1

In data set [5] the test system is CEM-SS cells (Homo sapiens). The experiment in a line: Cytotoxicity against CEM-SS cells.
For data set [6], the system named is CEM-SS. The experiment in a line: Inhibition of HIV-1 replication in CEM-SS human lymphoblastoid cells in vitro. The format is functional, cell-based. In a few lines:
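CEM-SS cells infected with HIV-1 RF and treated with a concentration range for 6 days at 37 °C, 5% CO2 (final DMSO ≤1%). Cell-free supernatant assayed for viral reverse transcriptase activity, p24 antigen and syncytium-forming units. Values expressed as percent of infected, untreated controls; each point is the mean of at least quadruplicate determinations.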

With `CCCc1cc(=O)oc2c3c(c4c(c12)OC(C)(C)C=C4)O[C@H](C)[C@@H](C)[C@H]3O` [(+)-CALANOLIDE B], the concentration for half-maximal inhibition (IC50) in the data set on CEM-SS [1] was found to be 15 µM. Moreover, the Therapeutic indices in data set [2] was 37 TI. The compound further registered a Max protection in the data set with CEM-SS [3] of 100%. In the data set on CEM-SS [4], this compound yielded an EC50 of 0.4 µM.

In turn, `CCCc1cc(=O)oc2c3c(c4c(c12)OC(C)(C)C=C4)O[C@H](C)[C@H](C)C3=O` had an IC50 in the data set on CEM-SS [1] of 27 µM.

For the compound `CCCc1cc(=O)oc2c3c(c4c(c12)OC(C)(C)C=C4)O[C@H](C)[C@@H](C)[C@@H]3O` [CALANOLIDE A], the IC50 with CEM-SS [1] stood at 20 µM; in data set [5], 16 µM. For the same compound, the half-maximal effective concentration (EC50) was found to be 0.08 µM in the data set with CEM-SS [6] and 0.1 µM in the data set with CEM-SS [4]. The Therapeutic indices in data set [2] is given as 200 TI. In the data set with CEM-SS [3], this compound had a Max protection of 100%.

With `CCCc1cc(=O)oc2c3c(c4c(c12)OC(C)(C)C=C4)O[C@H](C)[C@@H](C)[C@@H]3OC`, the IC50 in the data set on CEM-SS [1] was determined as 21 µM.

Consider `CCCc1cc(=O)oc2c3c(c4c(c12)OC(C)(C)C=C4)O[C@H](C)[C@@H](C)[C@H]3OC`, for which the IC50 in the data set with CEM-SS [1] came out at 19 µM. This compound showed a Max protection in the data set on CEM-SS [3] of 35%.

Regarding `CCCc1cc(=O)oc2c3c(c4c(c12)OC(C)(C)C=C4)O[C@H](C)[C@H](C)[C@@H]3O` [CALANOLIDE C], 30 µM corresponded to half-maximal inhibition in the data set with CEM-SS [1] (IC50). Further, in the data set with CEM-SS [3], the Max protection was 30%.

Consider `CCCC1CC(=O)Oc2c(C(=O)C(C)C(C)O)c(O)c3c(c21)OC(C)(C)C=C3` (stereo unspecified) [CALANOLIDE E2], for which the half-maximal inhibitory concentration (IC50) with CEM-SS [1] is 25 µM.

`CCCc1cc(=O)oc2c3c(c4c(c12)OC(C)(C)C=C4)O[C@H](C)[C@@H](C)[C@@H]3OC(C)=O` returned a half-inhibitory concentration (IC50) in the data set on CEM-SS [1] of 13 µM. Besides, the Therapeutic indices in data set [2] is reported as 5 TI. Further, the Max protection with CEM-SS [3] was 100%. This compound yielded an EC50 in the data set with CEM-SS [4] of 2.7 µM.
